The values that follow come from ChEMBL document CHEMBL1799947, “Synthesis, transport and antiviral activity of Ala-Ser and Val-Ser prodrugs of cidofovir” (Bioorg Med Chem Lett, 2011).

Activity calls are given as the source filed them. No cut-off for these calls is given here.

Series [1] has as its system Plasma. Kind of series: Drug uptake in fasted Albino Sprague-Dawley rat plasma at 10 mg/kg administered into gastrointestinal tract measured up to 4 hrs. It is filed as ADME, organism-based. More on the design: dose 10 mg/kg. The settings on record: in vivo, other. The essentials: (§1)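 Rats received 3 mg of drug (about 10 mg/kg) by direct injection into the gastrointestinal tract. Plasma was sampled over a 4 h time course. Read-out was dose-corrected total cidofovir species in plasma.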

The test system of series [2] is Plasma. Briefly: Prodrug conversion in CFW Swiss-Webster mouse plasma assessed as cidofovir monoethyl ester formation at 10 mg/kg administered through oral gavage. It is filed as ADME, organism-based. Further details: dose 10 mg/kg, route oral. The conditions noted are these: in vivo.
The subject of series [3] is Vaccinia virus. Briefly: Antiviral activity against Vaccinia virus Copenhagen infected in HFF cells assessed as reduction in plaque formation after 3 days. It is filed as functional, organism-based. The conditions noted are these: Orthopoxvirus vaccinia, 72 h.
The nature of series [4]: Antiviral activity against Cowpox virus Brighton infected in HFF cells assessed as reduction in plaque formation after 3 days. It is filed as functional, cell-based, Cowpox virus (Brighton Red). The settings on record: 72 h.
Another series has as its system Human betaherpesvirus 5. Kind of series: Antiviral activity against Human cytomegalovirus Towne infected in HFF cells assessed as reduction in plaque formation after 10 days. It is filed as functional, organism-based. The settings on record: Human betaherpesvirus 5, Towne, 240 h. The essentials: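 HCMV plaque reduction assay incubated 10 days, with ganciclovir as the positive control.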

Series [5] in a line: Cytotoxicity against human KB cells after 48 hrs by crystal violet staining technique. It is filed as cell-based.
Series [6] in a line: (§2) Cytotoxicity against HFF cells. It is filed as cell-based. The conditions noted are these: human, HFF cells.
Series [7] relates to Vaccinia virus. Kind of series: Antiviral activity against Vaccinia virus Copenhagen infected in HFF cells assessed as reduction in plaque formation up to 100 uM after 3 days. It is filed as functional, organism-based. The settings on record: Orthopoxvirus vaccinia.
Series [8] relates to Plasma. Kind of series: Prodrug conversion in fasted Albino Sprague-Dawley rat assessed as increase of cidofovir species level in plasma at 10 mg/kg into gastrointestinal tract relative to cidofovir or cyclic cidofovir. It is filed as ADME, organism-based. Further details: dose 10 mg/kg. The settings on record: in vivo, other. The essentials:
as §1

For the next series, the system named is HFF. The series is described as §2. It is filed as cell-based. The settings on record: human, hff.

For the molecule `CCOP(=O)(CO[C@H](CO)Cn1ccc(N)nc1=O)OC[C@H](NC(=O)[C@H](C)N)C(=O)OC` (some centres undefined), in the series with Plasma [1], the Drug uptake entry is “Active”. Further, the outcome with Plasma [2] was Active.
Consider `CCOP(=O)(CO[C@H](CO)Cn1ccc(N)nc1=O)OC[C@H](NC(=O)[C@@H](N)C(C)C)C(=O)OC` (some centres undefined), for which the Drug uptake result in the series on Plasma [1] is reported as “Not Active”. The outcome with Plasma [2] was Active.
In the case of `CC(C)OC(=O)[C@H](COP(=O)(O)CO[C@H](CO)Cn1ccc(N)nc1=O)NC(=O)[C@@H](N)C(C)C`, the values for the IC50 (in the series on Vaccinia virus [3]; in series [4]; in the series with Human betaherpesvirus 5) were more than 100 µM, more than 100 µM and 0.32 µM, respectively. The CC50 at 48 h in series [5] is more than 100 µM.
As for `CC(C)OC(=O)[C@H](COP1(=O)CO[C@@H](Cn2ccc(N)nc2=O)CO1)NC(=O)[C@H](N)C(C)C` (some centres undefined), the Drug uptake entry with Plasma [1] is listed as “Active”.
In the case of `COC(=O)[C@H](COP1(=O)CO[C@@H](Cn2ccc(N)nc2=O)CO1)NC(=O)[C@@H](N)C(C)C` (some centres undefined), the values for the IC50 (with Vaccinia virus [3]; in [4]; in the series on Human betaherpesvirus 5) were 100 µM, more than 30 µM and 0.3 µM, respectively. In addition, the CC50 in [6] is more than 100 µM. The CC50 at 48 h in series [5] is more than 100 µM.
For `CCOP(=O)(O)CO[C@H](CO)Cn1ccc(N)nc1=O`, in the series with Vaccinia virus [7], the result was inactive.
Take `CC(C)OC(=O)[C@H](COP(=O)(O)CO[C@H](CO)Cn1ccc(N)nc1=O)NC(=O)[C@H](N)C(C)C` (mixture of isomers): the Drug uptake entry in the series with Plasma [1] is “Active”. The IC50 in the series on Vaccinia virus [3] was more than 100 µM; in [4], more than 100 µM; in the series with Human betaherpesvirus 5 it was 1.3 µM. Further, the “fold change (FC)” value in the series on Plasma [8] came out at 15. Also, the CC50 at 48 h in series [5] was more than 100 µM.
`Nc1ccn(C[C@@H](CO)OCP(=O)(O)O)c(=O)n1.O.O` [CIDOFOVIR]: the Drug uptake entry in the series on Plasma [1] is “Active”. Moreover, the IC50 stood at 20 µM in the series on Vaccinia virus [3], 30 µM in [4] and 0.11 µM with Human betaherpesvirus 5. The CC50 in series [6] was more than 100 µM. In [5], this molecule gave a CC50 at 48 h of more than 100 µM.
Consider `Nc1ccn(C[C@H]2COP(=O)(O)CO2)c(=O)n1` [CYCLIC CIDOFOVIR], for which the Drug uptake result with Plasma [1] is “Active”. Also, the half-inhibitory concentration (IC50) amounted to 40 µM in the series with Vaccinia virus [3], 30 µM in [4] and 0.25 µM in the series with Human betaherpesvirus 5. This molecule came in with a CC50 in the series with HFF of 100 µM. In series [5], this molecule yielded a CC50 at 48 h of more than 100 µM.
As to `Nc1ncnc2c1ncn2[C@@H]1O[C@H](CO)[C@@H](O)[C@@H]1O` [VIDARABINE], the IC50 in the series on Vaccinia virus [3] came to 2 µM.

A word on the IC50: it is the concentration needed to halve the response being measured. For orientation: CC50 means the concentration that lowers cell viability or growth by half. Low values mean greater toxicity to the cells, high ones lower toxicity to the cells.
